Compound activity deposited in PubChem by several laboratories.
bovine MsrA act – activators of bovine methionine sulfoxide reductase A; 360,000 tested, 0.3% active; AID 602163; activation, % at 10.6 µM; purified bovine MsrA, absorbance read-out; in the data active means activation above about 7.5%;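 further: 0% = vehicle and 100% = reference activator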
NR2E3 ag-1 – agonists of human NR2E3 nuclear receptor; inhibition of corepressor binding, % at 3.98 µM; CHO-S Gal4-NCOR/VP16-NR2E3 two-hybrid, luciferase; Q9Y5X4; 360,000 tested, 0.35% active; AID 602229;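 active means inhibition above the mean of all tested compounds plus 3 SD, cut at about 70% in these data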;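 further: 0% = DMSO with NR2E3 transfected cells and 100% = cells lacking NR2E3 construct; higher means lower luciferase signal from less NR2E3 corepressor binding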
Target sequence (Q9Y5X4 whole entry, looked up, the tested form may be a part): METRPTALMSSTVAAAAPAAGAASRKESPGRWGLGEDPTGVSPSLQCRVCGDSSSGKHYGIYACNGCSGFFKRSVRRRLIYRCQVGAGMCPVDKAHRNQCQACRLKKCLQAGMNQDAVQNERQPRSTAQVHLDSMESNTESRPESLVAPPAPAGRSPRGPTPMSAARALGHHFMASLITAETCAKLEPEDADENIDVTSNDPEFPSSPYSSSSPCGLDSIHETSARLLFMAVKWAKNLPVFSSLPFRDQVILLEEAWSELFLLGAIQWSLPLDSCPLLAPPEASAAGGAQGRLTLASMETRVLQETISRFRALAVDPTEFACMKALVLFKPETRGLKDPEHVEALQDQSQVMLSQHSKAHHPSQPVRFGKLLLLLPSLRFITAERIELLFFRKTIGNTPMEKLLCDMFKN
NadD inh – inhibitors of Staphylococcus aureus NadD; AID 602399; inhibition, % at 20 µM; purified NadD enzyme, colorimetric absorbance read-out; 360,000 tested, 0.78% active; in the data active means inhibition above about 26%
MsrA inh – inhibits bovine methionine sulfoxide reductase A; purified bovine MsrA, absorbance read-out; inhibition, % at 15.5 µM; 360,000 tested, 0.75% active; in the data active means inhibition above about 4.5%;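 further: 0% = vehicle wells with enzyme and 100% = reference inhibitor wells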
GalR3 antagonist – blocks the human galanin receptor 3. O60755. inhibition, % at 3 µM. 360,000 tested, 0.44% active. AID 651719. HEK293 GalR3-CNG cAMP membrane potential fluorescence; galR3 body fused to GalR1 C-terminus;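 active means inhibition above the screen-wide average plus 3 SD, cut at about 13% in these data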;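 further: forskolin and galanin both at EC90 stimulate the cells; cAMP rise reported by CNG channel membrane potential dye signal; 0% = forskolin plus galanin with DMSO and 100% = forskolin alone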
NR2E3 ag-2 – NR2E3 (human) agonism; Q9Y5X4; GST-NR2E3/biotin-RetCOR TR-FRET, 1536-well; inhibition of corepressor binding, % at 4.78 µM; 320,000 tested, 0.12% active; AID 2300;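 active means percent inhibition above the cutoff of mean plus 3 SD of all tested compounds, set per screening campaign, cut at about 20% in these data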;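 further: 0% = DMSO wells and 100% = biotin wells as full block of FRET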
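Assay system: NR2E3–RetCOR corepressor complex. Quantity: 1.35 nM GST-NR2E3. Buffer or medium: pH 7.5 Tris-based buffer. Reagent: biotinylated RetCOR corepressor at 7 nM final. Schedule: 5 h at 4 °C. Detection: TR-FRET, emission read at 617 and 671 nm. Replicates: one well per compound, singlicate testing.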
MsrA activ conf – confirmation of bovine methionine sulfoxide reductase A activators | 1,000 tested, 12% active | activation, % at 10.6 µM | shares compounds with bovine MsrA act | purified bovine MsrA, absorbance read-out | AID 602270; in the data active means activation above about 4%;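 further: enzyme coupled to thioredoxin and thioredoxin reductase with NADPH; 0% = vehicle wells and 100% = reference activator wells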
Starred values were filed as active, the others as inactive; x = no result shown. An excerpt weighted towards active compounds, which were near 2.5% of everything screened.

SMILES	bovine MsrA act	NR2E3 ag-1	NadD inh	MsrA inh	GalR3 antagonist	NR2E3 ag-2	MsrA activ conf
COc1cc2c(cc1OC)C(c1cc([N+](=O)[O-])ccc1O)NCC2 (stereo unspecified)	9.0*	-16	-4	0	-3	1	-7
O=C1OC(=O)C2C1[C@@H]1CC[C@H]2O1 (stereo partly specified)	-4	3	5	-2	x	-3	x
Cn1c(CO)cnc1SCC(=O)c1ccc(Br)cc1	13*	6	-4	2	12	6	-3
COc1ccc(F)cc1CSc1nnnn1-c1ccc(O)cc1	3	15	-6	3	-9	-2	x
O=C(O)CCC(=O)c1ccc(-c2ccccc2)cc1	-9	-64	-6	-1	x	0	x
CC(C)COc1ccc2[nH]c3c(c2c1)CCCC3=O	0	-7	-4	0	-1	2	x
Cc1oc(CC(C)C)cc1C(=O)Nc1cccc2ccccc12	7.8*	-80	3	0	-5	5	0
O=C1N[C@@H](Cc2ccccc2)COC(=O)[C@H](Cc2ccc(F)cc2)C/C=C\C[C@H]1CC(=O)N(CCO)Cc1ccccc1	19*	-23	-2	-2	-5	x	-1
COc1ccc(Cc2nnc(NC(=O)c3ccc(OC)c(OC)c3)s2)cc1	-4	11	-2	1	1	4	x
CCOC(=O)C1=CN(Cc2cccc(F)c2)S(=O)(=O)NC1c1cccc(OC)c1 (stereo unspecified)	-6	1	-6	0	-3	x	x
Cn1nc(N)nc1N1CCN(c2ccc(F)cc2)CC1	8.0*	-13	-3	-1	-7	6	-1
CC(C)C[C@H]1CN(CCCC[C@@H]2CNC(=O)C(=O)N2CCc2ccccc2)C(=O)C(=O)N1Cc1ccccc1	19*	-6	15	1	-5	x	-4
Cc1ccc(C(=O)Nc2cccc(C(=O)N3CCOCC3)c2)cc1Cl	21*	-6	0	-1	-2	-3	-3
O=[N+]([O-])c1cccc(-c2nnc(-c3ccccc3)o2)c1	0	-88	-10	0	-7	3	x
O=C(NCCc1ccc(Cl)cc1)C(=O)Nc1cc2c3c(c1)CC(=O)N3CCC2	17*	-1	2	0	-3	-4	-2
O=C1CCC(C(=O)N2CCCC2)CN1Cc1cccc(C(F)(F)F)c1 (stereo unspecified)	9.8*	-3	-1	-1	-3	3	2
CN1C(=O)/C(=C2/C=CC=CN2C)OC1=S	-6	6	3	0	-4	-6	x
COc1cc(/C=N/NC(=S)Nc2cccc(S(=O)(=O)N(C)C)c2)cc(OC)c1O	-2	6	4	1	-7	1	x
CCCCN(CC)C(=O)c1cc2c(=O)n3cccc(C)c3nc2s1	10*	-23	1	1	-8	-2	-2
C(=Nc1ccc(N2CCOCC2)cc1)c1c[nH]c2ccccc12	12*	-67	-7	0	1	-5	0
COCC(=O)Nc1c(C(=O)Nc2ccc3c(c2)OCCO3)oc2ccccc12	-10	-13	-14	1	-4	1	x
CC1CC(C(F)(F)F)n2ncnc2N1 (stereo unspecified)	9.2*	-1	7	0	3	0	1
Cc1cc(-c2ccc(S(=O)(=O)NCc3ccc(F)cc3)cc2)on1	-4	24	-6	1	1	2	x
Cc1noc(C)c1COc1ccccc1C(=O)NCCc1ccc(S(N)(=O)=O)cc1	7.8*	-3	-11	0	-3	3	-2
Cc1ccc2nsnc2c1S(=O)(=O)N(CCO)Cc1cc2cc3c(cc2[nH]c1=O)OCCO3	-10	1	-4	4	-6	-2	x
SMILES	bovine MsrA act	NR2E3 ag-1	NadD inh	MsrA inh	GalR3 antagonist	NR2E3 ag-2	MsrA activ conf
COc1ccc(CC(=O)Nc2sc3c(c2C(N)=O)CCCC3)cc1	8.4*	-18	-7	0	-7	0	-2
COc1cc(NC(=O)CSc2nnc(-c3cc(C)on3)o2)cc(OC)c1	-2	-4	-2	2	-12	3	x
CCOc1ccc(-c2cccc(NC(=O)COc3ccccc3)c2)nn1	8.8*	-49	-2	x	x	1	1
C[C@@H]1CN([C@@H](C)CO)C(=O)c2cc(C#Cc3ccccc3)cnc2O[C@H]1CN(C)C(=O)c1ccccc1F	-2	-11	-10	0	-6	x	x
CC(=O)c1cccc(S(=O)(=O)Nc2ccc3nc(C)sc3c2)c1	-7	41	-3	2	5	4	x
CCN1CCN(c2ccc(S(=O)(=O)N3CCCCC3)cc2NC(=O)c2cccc(C)c2)CC1	9.3*	-36	-2	-1	-1	0	-2
COC(=O)Oc1ccc(/C=N/NC(=O)CN(c2ccccc2Br)S(C)(=O)=O)cc1OC	-3	-3	4	-2	11	2	x
C=CCNC(=O)NC(=O)COC(=O)[C@H](C)NS(=O)(=O)c1c(C)c(C)cc(C)c1C	2	15	-3	-1	11	6	x
Cc1ccc(C(=O)Nc2ncc(Cc3ccccc3)s2)o1	-3	17	-5	2	3	0	x
Cn1c(SCCOc2ccccc2Cl)nnc1-c1ccncc1	8.5*	-4	-4	-2	-4	5	0
Cc1cccc(NS(=O)(=O)c2c(C)noc2C)c1	-3	-5	0	0	0	7	x
Cc1ccccc1C(=O)NCCOc1ccccc1Cl	-4	-115	-5	0	-11	7	x
CC(NC(=S)Nc1c(Br)cccc1OC(F)F)C(C)(C)C (stereo unspecified)	9.0*	-10	-5	0	-1	-1	0
O=C(CNC(=O)c1ccccc1)OCc1ccc([N+](=O)[O-])cc1	-12	24	1	0	-4	-4	x
CCN(CC(=O)Nc1cc(Cl)ccc1C)C(=O)CCc1nc2ccccc2c(=O)[nH]1	-7	5	4	-1	0	6	x
NC(=O)c1ccc(=O)n(Cc2ccc(F)c(F)c2)c1	8.0*	-13	0	0	-2	0	-1
CCOC(=O)c1n[nH]n2c1nc(=S)c1ccccc12	-3	1	3	1	-8	x	x
CC(C)CC1C(=O)N(Cc2cn(CC3CCCCC3)nn2)CCS(=O)(=O)N1Cc1ccc(-c2ccc(Cl)c(Cl)c2)cc1 (stereo unspecified)	-7	26	10	0	-8	x	x
CCCCN(C)C(=O)c1cc2cc3ccc(OC)cc3nc2o1	17*	-24	-6	2	-5	2	0
Cc1c(NC(=O)c2ccc(C(C)(C)C)cc2)cccc1[N+](=O)[O-]	11*	-91	-6	2	-4	2	-1
CC(=O)Nc1cccc(OCCCNC(=O)c2ccc(F)cc2)c1	9.0*	-31	3	1	0	-3	0
COc1cccc(OCCCN2CCN(S(=O)(=O)c3ccc(NC(C)=O)cc3)CC2)c1	-2	10	-7	-1	-7	-2	x
Nc1ccccc1SC(CC(=O)c1ccccc1)c1ccccc1 (stereo unspecified)	7.9*	-82	1	x	x	x	0
